The values that follow come from ChEMBL document CHEMBL1146490, “New diterpenoids from Viburnum awabuki” (2004).

≈ marks a conversion by molar mass, not a printed value. Where only a bound is given, the exact number is not on record here.

Common to all, as to type: functional
Conditions in all cases: read-out: ED50 (the source's name)

The test system of assay [1] is P388. Description: Cytotoxicity against mouse P388 cells. A digest of the protocol: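 P-388 is a mouse lymphocytic leukemia line, supplied by J. M. Pezzuto (Purdue University), grown in culture and tested by the same previously described cytotoxicity procedure.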
The test system of assay [2] is A549. Description: Cytotoxicity against human A549 cells. A digest of the protocol:
(§1)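 Standard cytotoxicity procedure from earlier work. A549 is a human lung adenocarcinoma line and HT-29 a human colon adenocarcinoma line, both grown as cell cultures. Potency is given as ED50 in µg/mL.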

The test system of assay [3] is HT-29. The assay can be described thus: Cytotoxicity against human HT-29 cells. The gist of the method: as §1

On to `CC(C)=CC(=O)O[C@@H]1/C=C/[C@@](C)(CCC(O)C(C)(C)O)C/C=C(/CO)C(=O)/C=C/[C@@]1(C)O` (some centres not stated) [VIBSANIN U], for which the EC50 in assay [1] is < 10 µg/mL.
Regarding `C=C(C)/C=C/C[C@]1(C)/C=C/[C@@H](OC(=O)C=C(C)C)[C@]2(C)O[C@H]2CC/C(CO)=C\C1` [VIBSANIN R], the EC50 in assay [1] was < 10 µg/mL.
In the case of `CC(=O)C[C@@H]1C(=O)C(CO)=CC[C@](C)(CCC(O)C(C)(C)O)[C@H]1/C=C/OC(=O)C=C(C)C` (some centres not stated) [VIBSANIN W], the EC50 turned out to be 5.6 µg/mL (≈ 12.4 µM) in assay [2], 8.15 µg/mL (≈ 18.1 µM) in assay [3] and 2.18 µg/mL (≈ 4.84 µM) in assay [1].
Turning to `COC(C)(C)/C=C/C[C@]1(C)/C=C/[C@@H](OC(=O)C=C(C)C)[C@]2(C)O[C@H]2CC/C(CO)=C\C1` [VIBSANIN Q], the EC50 in assay [1] was < 10 µg/mL.
Same read-out and setting: as for `C=C(C)C(O)CC[C@]1(C)/C=C/C[C@]2(C)O[C@H]2CC/C(C=O)=C\C1` (some centres not stated) [VIBSANIN V], the figure is < 10 µg/mL.
`CC(C)=CC(=O)O[C@@H]1/C=C/[C@@](C)(C/C=C/C(C)(C)O)C/C=C(/CO)CC[C@@H]2O[C@]21C` [VIBSANIN P]: the results for the EC50 in assay [2], in assay [3] and in assay [1] were 4.62 µg/mL (≈ 11 µM), 9.97 µg/mL (≈ 23.8 µM) and 2.25 µg/mL (≈ 5.38 µM), respectively.
`C=C(C)C(O)CC[C@]1(C)/C=C/[C@@H](OC(=O)C=C(C)C)[C@]2(C)O[C@H]2CC/C(CO)=C\C1` (some centres not stated) [VIBSANIN S]: in assay [1], the EC50 is < 10 µg/mL.
`CC(C)=CC(=O)O[C@@H]1/C=C/[C@@](C)(C/C=C/C(C)(C)O)C/C=C(/C=O)CC[C@@H]2O[C@]21C` [VIBSANIN T]: the EC50 in assay [1] was < 10 µg/mL.
